Test results as given in paper PMC2193291 (The Journal of Experimental Medicine, 2000).
Like-named read-outs stand apart in the source and are kept apart here. One block for each molecule: values may come before it.

Assays:
cRaf = cRaf (Homo sapiens, UniProt P04049); assay type: cell-based
Method in brief: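 COS-7 cells transfected with Flag-cRaf by calcium phosphate, kept 2 d in serum-free phenol-red-free DME, then given retinoids and/or scavengers (100 mM sodium azide, 1 mM N-acetylcysteine). UVB-irradiated at 400 μw/cm2 and incubated at 37°C for set times. Flag-Raf pulled down with anti-Flag M2 and washed in 0.5 M NaCl. Kinase reaction: 200 ng His-MEK(K97M), 60 μM ATP plus [γ-32P]ATP, 20 min, 30°C.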

[1] = target: Human cRaf-1 C1 ZiF domain (Homo sapiens, UniProt P04049); test: Retinoid binding by quenching of intrinsic protein
[2] = target: Drosophila PKC C1B ZiF domain (Drosophila melanogaster, UniProt P05130); test: Retinol binding by trp fluorescence quench, Gst fusion protein
Method in brief: (§1)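 Gst-ZiF fusions expressed in E. coli BL21/DE3 and purified on glutathione-agarose to >90%. Constructs: Drosophila C1A aa 40–101; C1B aa 105–261 plus trp 262; Vav aa 464–518 plus trp 519. Protein at 250 nM in helium-degassed PBS, titrated stepwise with all-trans retinol from a methanol stock. Trp emission 330 nm (excitation 280 nm), corrected for inner filtering. Kd from nonlinear fit over at least four independent measurements.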

[3] = target: T1, S. cerevisiae PKC C1B ZiF domain (Saccharomyces cerevisiae, UniProt P24583); test: as above
T1 sequence (P24583 481-531 limits assumed): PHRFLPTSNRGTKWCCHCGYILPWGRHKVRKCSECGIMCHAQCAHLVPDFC
Method in brief: as §1

[4] = target: Human PKCα C1B ZiF domain (Homo sapiens, UniProt P17252); test: as above
Method in brief: as §1

Human Vav C1 ZiF domain = target: T2, Human Vav C1 ZiF domain (Homo sapiens, UniProt P15498); test: as above
T2 sequence (P15498 with tags, fused parts or gaps): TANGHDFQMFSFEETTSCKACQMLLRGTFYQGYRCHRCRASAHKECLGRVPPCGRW
Method in brief: as §1

[5] = tested on: cRaf/MAPK (ERK1 and 2 phosphorylation); test: Oxidative; assay type: cell-based; settings: 3T3 cells, 2 μM retinol
[6] = target: T3, S. cerevisiae PKC C1A ZiF domain (Saccharomyces cerevisiae, UniProt P24583); test: Retinol binding by trp fluorescence quench, Gst fusion protein
T3 sequence (P24583 414-461 limits assumed): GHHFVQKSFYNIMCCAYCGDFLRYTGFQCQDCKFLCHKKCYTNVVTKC

[7] = target: T4, Human PKCμ C1B ZiF domain (Homo sapiens, UniProt Q15139); test: Retinol binding by trp fluorescence quench, Gst fusion protein
T4 sequence (Q15139 270-320 limits assumed): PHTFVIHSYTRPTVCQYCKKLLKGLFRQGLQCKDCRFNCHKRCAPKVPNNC
Method in brief: as §1

[8] = target: Human PKCδ C1B ZiF domain (Homo sapiens, UniProt Q05655); test: Retinol binding by trp fluorescence quench, Gst fusion protein
Sequence of Human PKCδ C1B ZiF domain (Q05655 231-280): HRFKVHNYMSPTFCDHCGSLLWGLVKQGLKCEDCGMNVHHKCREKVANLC

[9] = target: Human PKCδ C1A ZiF domain (Homo sapiens, UniProt Q05655); test: Retinol binding by trp fluorescence quench, Gst fusion protein
Sequence of Human PKCδ C1A ZiF domain (Q05655 159-209): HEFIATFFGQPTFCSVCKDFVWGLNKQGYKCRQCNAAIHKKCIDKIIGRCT
Method in brief: as §1

[10] = target: Human PKCα C1A ZiF domain (Homo sapiens, UniProt P17252); test: as above
Method in brief: as §1

PKCα = PKCα (Mus musculus, UniProt P20444); test: PKCα immunoprecipitation/kinase assay of H2O2-activated 3T3 cells; assay type: cell-based
Method in brief: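 3T3 cells retinol-depleted, some repleted 12 h with 2 μM retinol, then activated 10 min with graded H2O2 doses without staurosporine. Detergent lysates immunoprecipitated with PKCα antibody. Kinase activity measured in washed immunoprecipitates with H1 histone as substrate. Normalized data from six independent H2O2 titrations.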

MAPK (phospho-ERK) = test: Peroxide activation of endogenous MAPK in Jurkat cells, phospho-ERK Western blot; assay type: cell-based; settings: 100 μM H2O2, different concentrations of retinol
Method in brief: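 Jurkat cells grown serum-free and retinol-free, then given varying retinol concentrations. Activated 15 min later for 10 min with 100 μM H2O2. Endogenous MAPK activity read as phospho-ERK on Western blots.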

Human PKCζ C1 ZiF domain = target: T5, Human PKCζ C1 ZiF domain (Homo sapiens, UniProt Q05513); test: Retinol binding by trp fluorescence quench, Gst fusion protein
T5 sequence (Q05513 130-180 limits assumed): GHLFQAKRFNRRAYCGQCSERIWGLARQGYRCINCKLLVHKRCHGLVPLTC

[11] = target: Drosophila PKC C1A ZiF domain (Drosophila melanogaster, UniProt P05130); test: Retinol binding by trp fluorescence quench, Gst fusion protein
Method in brief: as §1

[12] = target: Gst-Raf ZiF (human cRaf-1 ZiF domain) (Homo sapiens, UniProt P04049); test: Retinol binding by fluorescence resonance energy transfer
[13] = target: T6, Human PKCμ C1A ZiF domain (Homo sapiens, UniProt Q15139); test: Retinol binding by trp fluorescence quench, Gst fusion protein
T6 sequence (Q15139 146-196 limits assumed): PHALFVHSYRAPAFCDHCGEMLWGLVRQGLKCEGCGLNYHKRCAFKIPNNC
Method in brief: as §1

Sequence of cRaf (P04049 whole entry): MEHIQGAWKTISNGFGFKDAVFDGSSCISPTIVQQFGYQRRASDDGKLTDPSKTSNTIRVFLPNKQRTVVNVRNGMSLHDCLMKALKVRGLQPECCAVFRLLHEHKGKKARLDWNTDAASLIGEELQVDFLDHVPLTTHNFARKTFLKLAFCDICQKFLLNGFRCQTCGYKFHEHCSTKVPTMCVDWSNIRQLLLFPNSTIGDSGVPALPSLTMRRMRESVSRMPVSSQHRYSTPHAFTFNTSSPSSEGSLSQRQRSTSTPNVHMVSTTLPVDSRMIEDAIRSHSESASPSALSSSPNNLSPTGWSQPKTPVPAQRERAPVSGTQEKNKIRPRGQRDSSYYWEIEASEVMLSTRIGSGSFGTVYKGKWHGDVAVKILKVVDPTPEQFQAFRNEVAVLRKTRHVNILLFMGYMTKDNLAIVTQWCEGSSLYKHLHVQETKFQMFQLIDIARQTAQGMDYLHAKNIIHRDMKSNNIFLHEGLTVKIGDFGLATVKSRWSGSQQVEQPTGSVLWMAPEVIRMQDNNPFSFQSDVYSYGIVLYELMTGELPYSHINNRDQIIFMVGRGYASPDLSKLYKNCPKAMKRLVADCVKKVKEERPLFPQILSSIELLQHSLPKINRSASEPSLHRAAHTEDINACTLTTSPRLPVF

SMILES: [2H]O[2H] [deuterated water]
Effect on UVB-induced Raf activity (cRaf; addition of deuterated water): distinct, though moderate, enhancement

SMILES: [N-]=[N+]=[N-].[Na+] [sodium azide]
Effect on UVB-induced Raf activation (cRaf; sodium azide 100 mM): abolished the Raf activation

Effect on UVB-induced Raf activation (cRaf; N-acetylcysteine 1 mM): abolished the Raf activation
SMILES: CC(=O)N[C@@H](CS)C(=O)O [N-acetylcysteine]

Kd ([1]; Binding constant, cRaf-1 amino acids 136–195, trp fluorescence quench, ± SE): 22 ± 3.5 nM
Kd [2]: > 500 nM
Kd [3]: > 500 nM
Kd [4]: > 500 nM
Kd (Human Vav C1 ZiF domain): > 500 nM
Kd [6]: 17.9 ± 5.1 nM
Kd [7]: 17.3 ± 4 nM
Kd [8]: 67.3 ± 1.3 nM
Kd [9]: 95.2 ± 1.3 nM
Augmentation of UVB-induced Raf kinase activity (cRaf; COS cells replenished with 2 μM retinol, UVB): 2.2 ± 0.4 fold
Kd [10]: 20.7 ± 4 nM
Activation of PKC by phorbol ester (PKCα; 150 nM phorbol ester): not significantly enhanced
Increase of PKCα kinase activity at maximum stimulation over unstimulated cells (PKCα; 3T3 cells, 200 μM H2O2, in the presence of 2 μM retinol, 6 experiments): 20 fold
Optimum dose for enhancement of PKCα activation (PKCα; data not shown): 1 µM
Overall retinol enhancement effect on PKCα kinase activity (PKCα; presence vs absence of retinol, 200 μM H2O2): 3 fold
Intrinsic PKC activation by retinol alone (PKCα; without H2O2): no intrinsic PKC activation
Kd (Human PKCζ C1 ZiF domain): 34.1 ± 6.7 nM
Kd [11]: 18.5 ± 3.7 nM
Kd [12]: 25.8 nM
FRET signal ([12]; truncated Gst-Raf Zif136–186 lacking trp 187): did not elicit a FRET signal
Kd [13]: 18.1 ± 8 nM
SMILES: CC1=C(/C=C/C(C)=C/C=C/C(C)=C/CO)C(C)(C)CCC1 [retinol, all-trans retinol]
MAPK activity in retinol-repleted compared with retinol-deficient cultures ([5]; 300 μM H2O2, peak at 10–15 min, phosphorylated p42): two- to threefold higher
MAPK activation by 5% FBS, retinol-sufficient vs retinol-deficient cultures ([5]; 5% FBS): no differences
Enhancement of MAPK activation by peroxide (MAPK (phospho-ERK)): dose-dependent enhancement

Binding to native Gst-Raf4–256 (fluorescence quenching) ([1]; 1-μM protein solution, native protein): saturable binding
SMILES: CC(C=CC=C(C)C(O)CO)=CC=C1C(C)=CCCC1(C)C (stereo not shown) [14HRR, 14-hydroxy-retro-retinol]
